Measured values taken from ChEMBL document CHEMBL2157924, “Cyclobutane derivatives as novel nonpeptidic small molecule agonists of glucagon-like peptide-1 receptor” (J Med Chem, 2012).
pEC50, pIC50: −log10 of the molar value.

Key:
[1] = biological target: T1, Glucagon-like peptide 1 receptor (Rattus norvegicus, UniProt P32301); assay: Inhibition of [125I]GLP1 (7-36) amide binding to rat GLP1R expressed in HEK293 cells; format: cell-based
T1 sequence (P32301 whole entry): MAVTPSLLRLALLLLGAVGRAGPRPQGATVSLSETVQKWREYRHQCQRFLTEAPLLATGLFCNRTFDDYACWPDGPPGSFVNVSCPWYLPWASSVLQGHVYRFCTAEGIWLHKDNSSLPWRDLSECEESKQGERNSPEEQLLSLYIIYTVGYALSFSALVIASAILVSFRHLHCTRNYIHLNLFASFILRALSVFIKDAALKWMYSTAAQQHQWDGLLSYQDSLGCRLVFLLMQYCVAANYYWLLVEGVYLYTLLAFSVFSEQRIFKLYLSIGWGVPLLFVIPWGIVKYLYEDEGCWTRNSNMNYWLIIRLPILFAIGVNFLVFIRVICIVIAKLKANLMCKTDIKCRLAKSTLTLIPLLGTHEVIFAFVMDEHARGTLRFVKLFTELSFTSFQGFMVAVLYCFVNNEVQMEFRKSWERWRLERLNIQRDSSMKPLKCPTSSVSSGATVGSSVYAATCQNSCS
Summary of the method: (§1)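 Membranes (17 μg protein) from HEK293 cells stably expressing rat GLP-1R were preincubated 5 h at 4 °C with FlashBlue beads (150 μg). Then 40 pM [125I]GLP-1(7−36) amide or [125I]Exendin(9−39) was added with aprotinin 2 μg/mL, leupeptin 100 μM and test compound at varied concentrations. Incubated overnight at 4 °C, then bound radioactivity counted. Mean ± SEM of two independent experiments.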

[2] = biological target: T2, Glucagon-like peptide 1 receptor (Rattus norvegicus) (UniProt P32301); assay: Inhibition of [125I]GLP1 (7-36) amide binding to rat GLP1R expressed in HEK293 cells relative to untreated control; format: cell-based; set-up: concentration or dose not given beside the values; conditions: concentration not given here; summary of the method: as §1
T2 sequence (whole entry): T1 sequence (P32301 whole entry)

[3] = biological target: T2, Glucagon-like peptide 1 receptor (Rattus norvegicus); assay: Inhibition of [125I]Exendin (9-39) binding to rat GLP1R expressed in HEK293 cells; format: cell-based; set-up: concentration or dose not given beside the values; conditions: concentration not given here; summary of the method: as §1
[4] = biological target: T1, Glucagon-like peptide 1 receptor; assay: Agonist activity at rat GLP1R expressed in HEK293 cells assessed as stimulation of cAMP levels incubated for 6 hrs by multiple response element/cAMP response element (MRE/CRE)-driven reporter gene assay; format: functional, cell-based
Summary of the method: (§2)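 Stable HEK293 line co-expressing rat GLP-1R (pCMV-Tag2B) and a luciferase reporter with 3× MRE plus 1× CRE, seeded at 40000 cells/well and cultured overnight. Compounds in DMSO or GLP-1(7−37) were added for 6 h, then cells were lysed and luciferase read (Steady-Glo). The 10 nM GLP-1 maximum was taken as 100%. Mean ± SEM of two independent experiments; some values come from a single run.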

[5] = biological target: T2, Glucagon-like peptide 1 receptor (Rattus norvegicus); assay: Agonist activity at rat GLP1R expressed in HEK293 cells assessed as stimulation of cAMP levels incubated for 6 hrs by multiple response element/cAMP response element (MRE/CRE)-driven reporter gene assay relative to 10 nM GLP1; format: functional, cell-based; summary of the method: as §2

| SMILES | pIC50 [1] | inhibition [2] [%] | inhibition [3] [%] | pEC50 [4] | Efficacy [5] [%] |
| --- | --- | --- | --- | --- | --- |
| COc1cc([C@H]2[C@](NC(=O)c3ccc(NC(=O)C(C)C)cc3)(C(=O)O)[C@@H](c3ccc(OC(C)=O)c(OC)c3)[C@]2(NC(=O)c2ccc(NC(=O)C(C)C)cc2)C(=O)O)ccc1OC(C)=O | – | 34.1 | 35.2 | – | 30 |
| COc1cc([C@H]2[C@](NC(=O)c3ccc(NC(=O)OC(C)(C)C)cc3)(C(=O)O)[C@@H](c3ccc(OCc4ccccc4)c(OC)c3)[C@]2(NC(=O)c2ccc(NC(=O)OC(C)(C)C)cc2)C(=O)O)ccc1OCc1ccccc1 | – | 10 | 14.3 | < 4.70 | < 15 |
| COc1cc([C@H]2[C@](NC(=O)c3ccc(NC(=O)Nc4cccc(F)c4)cc3)(C(=O)O)[C@@H](c3ccc(OC(=O)c4cccs4)c(OC)c3)[C@]2(NC(=O)c2ccc(NC(=O)Nc3cccc(F)c3)cc2)C(=O)O)ccc1OC(=O)c1cccs1 | – | 3.2 | 4.7 | 5.57 | 7.7 |
| COc1cc([C@H]2[C@](NC(=O)c3ccc(NC(=O)C4CCCCC4)cc3)(C(=O)O)[C@@H](c3ccc(OC(=O)c4cccs4)c(OC)c3)[C@]2(NC(=O)c2ccc(NC(=O)C3CCCCC3)cc2)C(=O)O)ccc1OC(=O)c1cccs1 | 6.00 | 58.9 | 54.8 | – | 25 |
| COc1cc([C@H]2[C@](NC(=O)c3ccc(NC(=O)C(C)N)cc3)(C(=O)O)[C@@H](c3ccc(OC(=O)c4cccs4)c(OC)c3)[C@]2(NC(=O)c2ccc(NC(=O)C(C)N)cc2)C(=O)O)ccc1OC(=O)c1cccs1 (some centres undefined) | 4.79 | 35.2 | 27.9 | – | 48 |
| COc1cc([C@H]2[C@](NC(=O)c3ccc(NC(=O)C45CC6CC(CC(C6)C4)C5)cc3)(C(=O)O)[C@@H](c3ccc(OC(=O)c4cccs4)c(OC)c3)[C@]2(NC(=O)c2ccc(NC(=O)C34CC5CC(CC(C5)C3)C4)cc2)C(=O)O)ccc1OC(=O)c1cccs1 | 5.10 | 50.7 | 46.8 | – | 6 |
| COc1cc([C@H]2[C@](NC(=O)c3ccc(NC(=O)CO)cc3)(C(=O)O)[C@@H](c3ccc(OC(=O)c4cccs4)c(OC)c3)[C@]2(NC(=O)c2ccc(NC(=O)CO)cc2)C(=O)O)ccc1OC(=O)c1cccs1 | 5.09 | 59.3 | 52.7 | – | 38 |
| CCCC(=O)Nc1ccc(C(=O)N[C@]2(C(=O)O)[C@H](c3ccc(OC(=O)c4cccs4)c(OC)c3)[C@@](NC(=O)c3ccc(NC(=O)CCC)cc3)(C(=O)O)[C@@H]2c2ccc(OC(=O)c3cccs3)c(OC)c2)cc1 | 5.47 | 52.4 | 48.2 | – | 50 |
| COc1cc([C@H]2[C@](NC(=O)c3ccc(NC(=O)Cc4ccccc4)cc3)(C(=O)O)[C@@H](c3ccc(OC(=O)c4cccs4)c(OC)c3)[C@]2(NC(=O)c2ccc(NC(=O)Cc3ccccc3)cc2)C(=O)O)ccc1OC(=O)c1cccs1 | 5.49 | 45.7 | 33.4 | – | 32 |
| COc1cc([C@H]2[C@](NC(=O)c3ccc(NC(=O)C(C)NC(=O)OC(C)(C)C)cc3)(C(=O)O)[C@@H](c3ccc(OC(=O)c4cccs4)c(OC)c3)[C@]2(NC(=O)c2ccc(NC(=O)C(C)NC(=O)OC(C)(C)C)cc2)C(=O)O)ccc1OC(=O)c1cccs1 (some centres undefined) | 6.05 | 77.3 | 69.7 | – | 49 |
| COc1cc([C@H]2[C@](NC(=O)c3ccc(NC(=O)COCc4ccccc4)cc3)(C(=O)O)[C@@H](c3ccc(OC(=O)c4cccs4)c(OC)c3)[C@]2(NC(=O)c2ccc(NC(=O)COCc3ccccc3)cc2)C(=O)O)ccc1OC(=O)c1cccs1 | 5.72 | 57.5 | 45.9 | – | 12 |

The remaining lines, values ahead:

| pIC50 [1] | inhibition [2] [%] | inhibition [3] [%] | pEC50 [4] | Efficacy [5] [%] | SMILES |
| --- | --- | --- | --- | --- | --- |
| < 4.70 | < 15 | < 15 | < 4.70 | < 15 | CC(C)(C)OC(=O)Nc1ccc(C(=O)N[C@]2(C(=O)O)[C@H](c3ccccc3)[C@@](NC(=O)c3ccc(NC(=O)OC(C)(C)C)cc3)(C(=O)O)[C@@H]2c2ccccc2)cc1 |
| – | 17.5 | 4.8 | – | 26 | COc1cc([C@H]2[C@](NC(=O)c3ccc(NC(=O)OC(C)(C)C)cc3)(C(=O)O)[C@@H](c3ccc(OC(=O)Cc4ccccc4)c(OC)c3)[C@]2(NC(=O)c2ccc(NC(=O)OC(C)(C)C)cc2)C(=O)O)ccc1OC(=O)Cc1ccccc1 |
| – | 27.6 | 8.3 | < 4.70 | < 15 | COc1cc([C@H]2[C@](NC(=O)c3ccc(NC(=O)OC(C)(C)C)cc3)(C(=O)O)[C@@H](c3ccc(OC(=O)c4ccco4)c(OC)c3)[C@]2(NC(=O)c2ccc(NC(=O)OC(C)(C)C)cc2)C(=O)O)ccc1OC(=O)c1ccco1 |
| 5.80 | – | – | 6.07 | – | COc1cc([C@H]2[C@](NC(=O)c3ccc(NC(=O)OC(C)(C)C)cc3)(C(=O)O)[C@@H](c3ccc(OC(=O)c4cccs4)c(OC)c3)[C@]2(NC(=O)c2ccc(NC(=O)OC(C)(C)C)cc2)C(=O)O)ccc1OC(=O)c1cccs1 (stereo in doubt; 3) |
| – | 21.2 | 9.6 | – | 24.8 | CC(C)(C)OC(=O)Nc1ccc(C(=O)N[C@]2(C(=O)O)[C@H](c3ccc(OCc4ccccc4)cc3)[C@@](NC(=O)c3ccc(NC(=O)OC(C)(C)C)cc3)(C(=O)O)[C@@H]2c2ccc(OCc3ccccc3)cc2)cc1 |
| – | 32.5 | 9.4 | < 4.70 | < 15 | COc1cc([C@H]2[C@](NC(=O)c3ccc(NC(=O)OC(C)(C)C)cc3)(C(=O)O)[C@@H](c3ccc(NC(C)=O)c(OC)c3)[C@]2(NC(=O)c2ccc(NC(=O)OC(C)(C)C)cc2)C(=O)O)ccc1NC(C)=O |
| – | 89.8 | 70.5 | – | 121 | COc1cc([C@H]2[C@](NC(=O)c3ccc(NC(=O)OC(C)(C)C)cc3)(C(=O)O)[C@@H](c3ccc(OC(=O)c4cccs4)c(OC)c3)[C@]2(NC(=O)c2ccc(NC(=O)OC(C)(C)C)cc2)C(=O)O)ccc1OC(=O)c1cccs1 (stereo in doubt) [listing 1 of 2 here] |
| – | 13.5 | 6.3 | – | 21.6 | CC(C)(C)OC(=O)Nc1ccc(C(=O)N[C@]2(C(=O)O)[C@H](c3ccc(OC(=O)c4ccccc4)cc3)[C@@](NC(=O)c3ccc(NC(=O)OC(C)(C)C)cc3)(C(=O)O)[C@@H]2c2ccc(OC(=O)c3ccccc3)cc2)cc1 |
| 5.37 | 42 | 56.3 | – | 16.5 | COc1cc([C@H]2[C@](NC(=O)c3ccc(NC(=O)OC(C)(C)C)cc3)(C(=O)O)[C@H](c3ccc(OC(=O)c4cccs4)c(OC)c3)[C@@]2(NC(=O)c2ccc(NC(=O)OC(C)(C)C)cc2)C(=O)O)ccc1OC(=O)c1cccs1 |
| 6.22 | – | – | 6.43 | – | COc1cc([C@H]2[C@](NC(=O)c3ccc(NC(=O)OC(C)(C)C)cc3)(C(=O)O)[C@@H](c3ccc(OC(=O)c4cccs4)c(OC)c3)[C@]2(NC(=O)c2ccc(NC(=O)OC(C)(C)C)cc2)C(=O)O)ccc1OC(=O)c1cccs1 (stereo in doubt) [listing 2 of 2 here] |
| – | 7.45 | 2.4 | 5.03 | 7.5 | COc1ccc([C@H]2[C@](NC(=O)c3ccc(NC(=O)OC(C)(C)C)cc3)(C(=O)O)[C@@H](c3ccc(OC)cc3)[C@]2(NC(=O)c2ccc(NC(=O)OC(C)(C)C)cc2)C(=O)O)cc1 |
| – | 63.7 | < 15 | – | 63.7 | CC(C)(C)OC(=O)Nc1ccc(C(=O)N[C@]2(C(=O)O)[C@H](c3ccc(OC(=O)c4cccs4)cc3)[C@@](NC(=O)c3ccc(NC(=O)OC(C)(C)C)cc3)(C(=O)O)[C@@H]2c2ccc(OC(=O)c3cccs3)cc2)cc1 |
| – | 43.6 | < 15 | 5.08 | 43.6 | COc1cc([C@H]2[C@](NC(=O)c3ccc(NC(=O)OC(C)(C)C)cc3)(C(=O)O)[C@@H](c3ccc(OC(C)=O)c(OC)c3)[C@]2(NC(=O)c2ccc(NC(=O)OC(C)(C)C)cc2)C(=O)O)ccc1OC(C)=O |
| – | 12.1 | 2.8 | < 4.70 | < 15 | CC(=O)Nc1ccc([C@H]2[C@](NC(=O)c3ccc(NC(=O)OC(C)(C)C)cc3)(C(=O)O)[C@@H](c3ccc(NC(C)=O)cc3)[C@]2(NC(=O)c2ccc(NC(=O)OC(C)(C)C)cc2)C(=O)O)cc1 |
| 5.89 | 73.4 | – | – | 68.2 | COc1cc([C@H]2[C@](NC(=O)c3ccc(NC(=O)OC(C)(C)C)cc3)(C(=O)O)[C@H](c3ccc(OC(=O)c4cccs4)c(OC)c3)[C@]2(NC(=O)c2ccc(NC(=O)OC(C)(C)C)cc2)C(=O)O)ccc1OC(=O)c1cccs1 |
